Test results as given in PMC10582670 (Clinical and Translational Science, 2023).
Converted amounts (≈) assume the structure as drawn. “And” between values parts separate entries of the source, which are not always exact repeats. Identical values can stand only once.

Assays:
[1] = Plasma pharmacokinetics after single and multiple oral doses; format: in vivo, human; conditions: for AUC / concentration at 24 h / Cmax / Tmax / Vd/F / half-life: human, plasma, oral; for AUC: AUC0-τ; for Cmax: C max; for Vd/F: V z/F
Method in brief: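 Healthy adults received once-daily oral doses of 50 or 100 mg (8 active: 2 placebo) for up to 14 days, in the morning after an overnight fast of at least 8 h. Plasma was sampled after the first dose through 16 h, predose on days 2, 4 and 7, and through 72 h after the day-14 dose. Concentrations were measured by LC-MS/MS (LLOQ 0.0500 ng/mL). Parameters came from noncompartmental analysis: accumulation ratios day 14 versus day 1, CL/F as dose/AUC0-inf. Values given as geometric mean (geometric CV%).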

Food effect on plasma PK = format: in vivo, human
Method in brief: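 The same healthy subjects from the 75-mg fasted single-dose cohort, after a washout of at least five half-lives, fasted 8 h, ate a high-fat breakfast within 20 min and received a single oral 75 mg dose or placebo 30 min after breakfast began. Plasma was sampled predose, through 72 h and on day 7. Concentrations were measured by LC-MS/MS (LLOQ 0.0500 ng/mL). Relative bioavailability versus fasted dosing was based on AUC and Cmax.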

[2] = tested on: RIP1 pathway activation (CCL4 release in human whole blood); assay: Ex vivo TBZ stimulation assay of whole blood for CCL4 secretion; format: cell-based
Method in brief: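 Whole blood from healthy volunteers in the single- and multiple-ascending-dose stages, collected across the dosing periods, stimulated ex vivo to activate the RIP1-mediated necroptosis pathway; secreted CCL4 measured. Inhibition derived by normalising CCL4 levels to each subject's baseline, then adjusting to the maximum inhibition and SD per cohort. Placebo subjects were sampled in parallel.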

[3] = tested on: RIP1 pathway activation (CCL4 release in human whole blood); assay: PK-PD modeling; format: cell-based
Method in brief: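 CCL4 inhibition from the ex vivo stimulated whole-blood assay was related to GDC-8264 plasma concentrations measured in the same volunteers by PK-PD modelling. The model estimated the IC50 and the maximal target inhibition.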

[4] = MAD both doses, comparable between day 1 and day 14
[5] = MAD 50 mg q.d., n=5, geometric mean (geometric CV%)
[6] = MAD 100 mg q.d., n=7, geometric mean (geometric CV%)
[7] = 50 mg, MAD 50 mg q.d., Day 1, n=5, geometric mean (geometric CV%)
[8] = 50 mg, MAD 50 mg q.d., Day 14, n=5, geometric mean (geometric CV%)
[9] = 100 mg, MAD 100 mg q.d., Day 1, n=7, geometric mean (geometric CV%)
[10] = 100 mg, MAD 100 mg q.d., Day 14, n=7, geometric mean (geometric CV%)

## O=C(c1nc2n(n1)[C@H](c1ccccc1)C[C@@H]2F)C1CC1 [GDC‐8264]
[1]; MAD 50 mg q.d., Day 14, n=5, geometric mean (geometric CV%)
  CL/F: 4.96 (14.1) L/h
[1]; [5]
  ARAUC (accumulation ratio based on AUC0-τ of day 14 versus day 1): 1.39 (4.8)
  ARCmax (accumulation ratio based on C max of day 14 versus day 1): 1.37 (18.3)
[1]; MAD 100 mg q.d., Day 14, n=7, geometric mean (geometric CV%)
  CL/F: 4.72 (15.2) L/h
[1]; [6]
  ARAUC (accumulation ratio based on AUC0-τ of day 14 versus day 1): 1.31 (17.7)
  ARCmax (accumulation ratio based on C max of day 14 versus day 1): 1.41 (27.3)
[1]; MAD, daily doses
  day on which steady-state trough concentrations were observed: 4 days
[1]; SAD 5 mg single oral dose, fasted, n=6, geometric mean (geometric CV%)
  CL/F: 4.71 (10.0) L/h
[1]; SAD 25 mg single oral dose, fasted, n=6, geometric mean (geometric CV%)
  CL/F: 5.08 (30.3) L/h
[1]; SAD 75 mg single oral dose, fasted, n=5, geometric mean (geometric CV%)
  CL/F: 5.70 (19.0) L/h
[1]; SAD 75 mg single oral dose, high fat meal, n=5, geometric mean (geometric CV%)
  CL/F: 5.79 (23.2) L/h
[1]; SAD 150 mg single oral dose, fasted, n=5, geometric mean (geometric CV%)
  CL/F: 5.40 (18.4) L/h
[1]; SAD 225 mg single oral dose, fasted, n=6, geometric mean (geometric CV%)
  CL/F: 4.81 (6.7) L/h
[1]; [7]
  AUC: 7270 ng·h/mL
  Cmax: 610 ng/mL
[1]; [8]
  AUC: 10100 ng·h/mL
  Cmax: 836 ng/mL
  Vd/F: 80.3 L
[1]; 50 mg, C24, MAD 50 mg q.d., Day 1, n=5, geometric mean (geometric CV%)
  concentration at 24 h: 151 ng/mL
[1]; 50 mg, T max, MAD 50 mg q.d., Day 1, n=5, median (range)
  Tmax: 3 h
[1]; 50 mg, T max, MAD 50 mg q.d., Day 14, n=5, median (range)
  Tmax: 2.5 h
[1]; 50 mg, t 1/2, MAD 50 mg q.d., Day 14, n=5, geometric mean (geometric CV%)
  half-life: 11.2 h
[1]; [9]
  AUC: 16200 ng·h/mL
  Cmax: 1180 ng/mL
[1]; [10]
  AUC: 21200 ng·h/mL
  Cmax: 1660 ng/mL
  Vd/F: 77.4 L
[1]; 100 mg, C24, MAD 100 mg q.d., Day 1, n=7, geometric mean (geometric CV%)
  concentration at 24 h: 342 ng/mL
[1]; 100 mg, T max, MAD 100 mg q.d., Day 1, n=7, median (range)
  Tmax: 3 h
[1]; 100 mg, T max, MAD 100 mg q.d., Day 14, n=7, median (range)
  Tmax: 2.5 h
[1]; 100 mg, t 1/2, MAD 100 mg q.d., Day 14, n=7, geometric mean (geometric CV%)
  half-life: 11.4 h
[1]; mean half-life, tablet formulation
  half-life: 11 to 13 h
[1]; mean terminal half-life, range of means across single doses
  half-life: 10 to 13 h
[1]; median T max, SAD 5- and 25-mg doses (suspension formulation)
  Tmax: 1.3 to 1.9 h
[1]; median T max, SAD 75-225-mg doses (tablet formulation)
  Tmax: 3 to 4 h
[1]; median T max, overall, as summarised in the discussion
  Tmax: 2.5 to 4 h
[1]; multiple dosing q.d. up to 14 days, steady state
  accumulation ratio [AR]: ~ 1.4 and 1.3–1.4
Food effect on plasma PK; 75 mg single dose
  effect of a high-fat meal on the PKs: no significant effect
Food effect on plasma PK; 75 mg, compared to the fasted state
  delay of median T max after a high-fat meal: 1 h
[2]; SAD 5- and 25-mg cohorts
  timepoint through which >90% inhibition of CCL4 was sustained: ≥ 48 h
[2]; SAD 75-, 150-, and 225-mg cohorts
  timepoint through which >90% inhibition of CCL4 was sustained: ≥ 72 h
[2]; SAD 150-mg cohort, 144-h timepoint
  levels of CCL4: comparable to the placebo cohort
[2]; SAD 225-mg cohort, 144 h, mean ± SD, placebo 17% ± 3%
  group mean inhibition of CCL4 production: 49% ± 9%
[2]; all SAD cohorts (5-225 mg), 1.5 h postdose
  inhibition of CCL4: greater than 90%
[3]; Homo sapiens, read-out: half-maximal inhibitory concentration (IC50) for the inhibition of CCL4 release
  IC50: 0.58 ng/mL (≈ 2.14 nM)
[3]; estimated by PK-PD (Emax) modeling
  maximal inhibition of the target: 99.4%
[4]
  Geometric mean CLr0-τ: ~ 0.008 L/h
